Measured values published in ChEMBL document CHEMBL1926663, “Identification of new aminoacid amides containing the imidazo[2,1-b]benzothiazol-2-ylphenyl moiety as inhibitors of tumorigenesis by oncogenic Met signaling” (Eur J Med Chem, 2012).
The source made the active and inactive calls. The rule behind the calls is not given here.

Experiments:
[1] = Chemical stability in methanol; format: physicochemical
MDCK [2] = assay: Cytotoxicity against HGF-stimulated […] MDCK cells at 50 to 100 fold higher biologically active concentration; format: cell-based
[3] = Chemical stability in DMSO; format: physicochemical
MDCK [4] = assay: Cytotoxicity against HGF-stimulated […] MDCK cells at biologically active concentration; format: cell-based
[5] = Chemical stability in solid state; format: physicochemical
[6] = Chemical stability in chloroform; format: physicochemical
[7] = biological target: Hepatocyte growth factor receptor (Homo sapiens) (UniProt P08581); assay: Inhibition of Met-mediated scattering in HGF-stimulated […] MDCK cells at 10 uM pre-incubated overnight prior to HGF stimulation for 24 hrs measured after 24 to 48 hrs; format: cell-based
In short: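 MDCK cells in DMEM with 2% FBS, 1000 cells/well, settled overnight; compounds 0.1–100 µM overnight at 37 °C, then HGF 20 ng/ml for 24 h; further 24–48 h; PBS wash, 4% PFA fix; scattered cells counted in 30 colonies; IC50 = 50% inhibition of scattering.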

MCF7 [8] = assay: Cytotoxicity against serum-starved human MCF7 cells over-expressing ErbB2 cells assessed as reduction of cell survival at 10 to 30 uM after 48 hrs by Cell Titer-Glo luminescent assay; format: functional, cell-based
GTL 16 [9] = assay: Cytotoxicity against serum-starved human GTL16 cells assessed as reduction of cell survival after 48 hrs by Cell Titer-Glo luminescent assay; format: functional, cell-based
HepG2 [10] = assay: Cytotoxicity against serum-starved human HepG2 cells assessed as reduction of cell survival after 48 hrs by Cell Titer-Glo luminescent assay; format: functional, cell-based
BT-474 [11] = assay: Cytotoxicity against serum-starved human BT474 cells assessed as reduction of cell survival at 10 to 30 uM after 48 hrs by Cell Titer-Glo luminescent assay; format: functional, cell-based
In short: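 Cells were held in serum-free medium for 24 h, then exposed to compound for 48 h. Viability was read by CellTiter-Glo luminescence, and data come from three independent experiments run in duplicate. BT474 was routinely maintained in RPMI with 4 mM L-glutamine, 10% FBS and penicillin/streptomycin at 37 °C under 5% CO2.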

[12] = biological target: Hepatocyte growth factor receptor (Homo sapiens) (UniProt P08581); conditions: 10 uM
[13] = biological target: Hepatocyte growth factor receptor (Homo sapiens) (UniProt P08581); conditions: BaF3; 1 uM
BaF3 = assay: Antiproliferative activity against IL3-stimulated mouse BA/F3 cells at 1 uM after 48 hrs by cell titre blue based spectrophotometry; format: functional
In short: (§1)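 Ba/F3 cells expressing active kinase forms, or IL3-dependent; 2×10^4 cells/well; 1/2 serial dilutions from 0 to 10 µM (text also gives 0.1–40 µM); 48 h at 37 °C; Cell Titer Blue; absorbance at 490 nm with cell-free blank for background; proliferation as % of untreated cells; triplicate.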

[14] = biological target: Epidermal growth factor receptor (Homo sapiens) (UniProt P00533); assay: Inhibition of ErbB1 phosphorylation in human BT474 cells at 1 to 10 uM pretreated overnight prior to HGF stimulation by Western blot analysis; format: cell-based; conditions: BT-474
In short: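 BT-474 cells starved, pretreated overnight with compound at 1, 3, 10 µM, then HGF 20 ng/ml; total extracts immunoblotted for phospho-ErbBs; ERK as loading control.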

[15] = Antitumor activity against human GTL16 cells xenografted in nude mouse assessed as reduction tumor weight at 10 mg/kg, ip administered for every 2 days for 21 days (reference value: 865.4 348.9 mg); format: functional, GTL 16; conditions: route intraperitoneal
[16] = Antitumor activity against human GTL16 cells xenografted in nude mouse assessed as reduction tumor weight at 30 mg/kg, ip administered for every 2 days for 21 days (reference value: 865.4 348.9 mg); format: functional, GTL 16; conditions: route intraperitoneal
[17] = biological target: Hepatocyte growth factor receptor (Homo sapiens) (UniProt P08581); conditions: HepG2, 10 uM
Mus musculus = assay: Toxicity in human GTL16 cells xenografted nude mouse assessed as reduction of body weight at 10 to 30 mg/kg, ip administered for every 2 days for 21 days; format: organism-based; design: dose 10-30 mg/kg, route intraperitoneal; conditions: in vivo
[18] = biological target: Macrophage-stimulating protein receptor (Homo sapiens) (UniProt Q04912); assay: Inhibition of TEL-fused RON-mediated mouse BA/F3 cell proliferation at 1 uM after 48 hrs by cell titre blue based spectrophotometry; conditions: BaF3; in short: as §1
Hepatocyte = assay: Cytotoxicity against hepatocytes assessed as reduction in cell viability at 100 uM after 24 hrs by Cell Titer-Glo luminescent assay; format: cell-based
In short: (§2)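 Primary embryonic cortical neuron and hepatocyte cultures exposed to compound for 24 h; viability read by Cell Titer Glo luminescence; quadruplicate.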

[19] = Cytotoxicity against cortical neurons assessed as reduction in cell viability at 100 uM after 24 hrs by Cell Titer-Glo luminescent assay; conditions: cortical neurone; in short: as §2
[20] = Antitumor activity against human GTL16 cells xenografted in nude mouse assessed as reduction tumor weight at 10 to 30 mg/kg, ip administered for every 2 days for 21 days; format: functional, GTL 16; design: scale not given: the % may be the effect or the level left; conditions: dose mg/kg 10-30; route intraperitoneal
[21] = biological target: Hepatocyte growth factor receptor (Homo sapiens) (UniProt P08581); conditions: 1 uM
[22] = biological target: Hepatocyte growth factor receptor (Homo sapiens) (UniProt P08581); assay: Inhibition of Met-mediated scattering in HGF-stimulated […] MDCK cells pre-incubated overnight prior to HGF stimulation for 24 hrs measured after 24 to 48 hrs; format: cell-based
MCF7 [23] = assay: Cytotoxicity against serum-starved human MCF7 cells over-expressing ErbB2 cells at 10 uM after 48 hrs by Cell Titer-Glo luminescent assay; format: functional, cell-based
BT-474 [24] = assay: Cytotoxicity against serum-starved human BT474 cells at 10 uM after 48 hrs by Cell Titer-Glo luminescent assay; format: functional, cell-based
GTL 16 [25] = assay: Cytotoxicity against serum-starved human GTL16 cells at 2 uM after 48 hrs by Cell Titer-Glo luminescent assay; format: functional, cell-based
MCF7 [26] = assay: Cytotoxicity against serum-starved human MCF7 cells over-expressing ErbB2 cells at 2 uM after 48 hrs by Cell Titer-Glo luminescent assay; format: functional, cell-based
HepG2 [27] = assay: Cytotoxicity against serum-starved human HepG2 cells at 2 uM after 48 hrs by Cell Titer-Glo luminescent assay; format: functional, cell-based
BT-474 [28] = assay: Cytotoxicity against serum-starved human BT474 cells at 2 uM after 48 hrs by Cell Titer-Glo luminescent assay; format: functional, cell-based

| SMILES | Stability [1] | Activity (MDCK [2]) | Stability [3] | Activity (MDCK [4]) | Stability [5] | Stability [6] | also measured |
| --- | --- | --- | --- | --- | --- | --- | --- |
| Cc1cc(C)cc(CC(=O)N[C@H](Cc2ccccc2)C(=O)Nc2ccc(-c3cn4c(n3)sc3ccccc34)cc2)c1 | Stable | Toxic | Stable | Non-toxic | Stable | Stable |  |
| Cc1ccc(CC(=O)N[C@@H](Cc2ccccc2)C(=O)Nc2ccc(-c3cn4c(n3)sc3ccccc34)cc2)cc1 | Stable | Toxic | Stable | Non-toxic | Stable | Stable | inhibition [7]: 30% |
| Cc1cc(C)cc(CC(=O)N[C@@H](Cc2ccccc2)C(=O)Nc2ccc(-c3cn4c(n3)sc3ccccc34)cc2)c1 | Stable | Toxic | Stable | Non-toxic | Stable | Stable | Activity (MCF7 [8]): inactive; Activity (GTL 16 [9]): Dose-dependent effect; Activity (HepG2 [10]): Dose-dependent effect; Activity (BT-474 [11]): inactive |
| O=C(Cc1cc(F)cc(F)c1)N[C@@H](CS)C(=O)Nc1ccc(-c2cn3c4c(sc3n2)CN(Cc2ccccc2)CC4)cc1 | Stable |  | Stable |  | Stable | Stable |  |
| Cc1cc(C)cc(CC(=O)N[C@@H](Cc2ccccc2)C(=O)Nc2ccc(-c3cn4c5c(sc4n3)CN(Cc3ccccc3)CC5)cc2)c1 | Stable |  | Stable |  | Stable | Stable |  |
| O=C(Cc1cc(C(F)(F)F)cc(C(F)(F)F)c1)N[C@@H](Cc1ccccc1)C(=O)Nc1ccc(-c2cn3c(n2)sc2ccccc23)cc1 | Stable | Toxic | Stable | Non-toxic | Stable | Stable | inhibition [12]: 53%; inhibition [13]: Active; Activity (MCF7 [8]): inactive; Activity (BaF3): Active; inhibition [14]: inactive; Activity (GTL 16 [9]): Dose-dependent effect; Activity [15]: 268.8 mg; Activity (HepG2 [10]): Dose-dependent effect; Activity [16]: 234.8 mg; inhibition [17]: 30%; Activity (Mus musculus): Non-toxic; Activity (BT-474 [11]): inactive; inhibition [18]: Active; Activity (Hepatocyte): 28%; Activity [19]: 12%; Activity [20]: 70%; inhibition [21]: 21% |
| O=C(Cc1cc(F)cc(F)c1)NCCC(=O)Nc1ccc(-c2cn3c4c(sc3n2)CN(Cc2ccccc2)CC4)cc1 | Stable |  | Stable |  | Stable | Stable |  |
| Cc1cc(C)cc(CC(=O)NCC(=O)Nc2ccc(-c3cn4c(n3)sc3ccccc34)cc2)c1 | Stable |  | Stable |  | Stable | Stable | inhibition [22]: inactive |
| Cc1cc(C)cc(CC(=O)N[C@H](Cc2ccccc2)C(=O)Nc2ccc(-c3cn4c5c(sc4n3)CN(Cc3ccccc3)CC5)cc2)c1 | Stable |  | Stable |  | Stable | Stable |  |
| O=C(Cc1cc(F)cc(F)c1)NCCC(=O)Nc1ccc(-c2cn3c4c(sc3n2)CCN(Cc2ccccc2)C4)cc1 | Stable |  | Stable |  | Stable | Stable |  |
| O=C(Cc1cc(C(F)(F)F)cc(C(F)(F)F)c1)N[C@@H](Cc1ccccc1)C(=O)Nc1ccc(-c2cn3c(n2)sc2cc(Br)ccc23)cc1 | Stable | Toxic | Stable | Non-toxic | Stable | Stable |  |
| Cc1ccc(C[C@H](NC(=O)Cc2cc(C)cc(C)c2)C(=O)Nc2ccc(-c3cn4c(n3)sc3ccccc34)cc2)cc1 | Stable |  | Stable |  | Stable | Stable |  |
| COc1cc2ncnc(Nc3ccc(F)c(Cl)c3)c2cc1OCCCN1CCOCC1 |  |  |  |  |  |  | Activity (MCF7 [23]): Active; Activity (BT-474 [24]): Active |
| Cc1cc(C)cc(CC(=O)N[C@@H](Cc2ccccc2)C(=O)Nc2ccc(-c3cn4c5c(sc4n3)CCCC5)cc2)c1 | Stable |  | Stable |  | Stable | Stable |  |
| O=C(Cc1cc(C(F)(F)F)cc(C(F)(F)F)c1)N[C@H](Cc1ccccc1)C(=O)Nc1ccc(-c2cn3c(n2)sc2ccccc23)cc1 | Stable | Toxic | Stable | Non-toxic | Stable | Stable | Activity (MCF7 [8]): inactive; Activity (GTL 16 [9]): Dose-dependent effect; Activity (HepG2 [10]): Dose-dependent effect; Activity (BT-474 [11]): inactive |
| C[C@@H](NC(=O)Cc1cc(F)cc(F)c1)C(=O)Nc1ccc(-c2cn3c4c(sc3n2)CCN(Cc2ccccc2)C4)cc1 | Stable |  | Stable |  | Stable | Stable |  |
| C[C@H](NC(=O)Cc1cc(F)cc(F)c1)C(=O)Nc1ccc(-c2cn3c4c(sc3n2)CCN(Cc2ccccc2)C4)cc1 | Stable |  | Stable |  | Stable | Stable |  |
| Cc1ccc(C[C@H](NC(=O)Cc2cc(C(F)(F)F)cc(C(F)(F)F)c2)C(=O)Nc2ccc(-c3cn4c(n3)sc3ccccc34)cc2)cc1 | Stable |  | Stable |  | Stable | Stable |  |
| Cc1[nH]c(/C=C2\C(=O)Nc3ccc(S(=O)(=O)N(C)c4cccc(Cl)c4)cc32)c(C)c1C(=O)N1CCN(C)CC1 |  |  |  |  |  |  | Activity (GTL 16 [25]): Active; Activity (MCF7 [26]): inactive; Activity (HepG2 [27]): Active; Activity (BT-474 [28]): inactive |
| O=C(Cc1cc(F)cc(F)c1)N[C@@H](Cc1ccccc1)C(=O)Nc1ccc(-c2cn3c(n2)sc2ccccc23)cc1 | Stable | Toxic | Stable | Non-toxic | Stable | Stable | Activity (MCF7 [8]): inactive; Activity (GTL 16 [9]): Dose-dependent effect; Activity (HepG2 [10]): Dose-dependent effect; Activity (BT-474 [11]): inactive |
| Cc1cc(C)cc(CC(=O)N[C@@H](Cc2ccc(O)cc2)C(=O)Nc2ccc(-c3cn4c(n3)sc3ccccc34)cc2)c1 | Stable |  | Stable |  | Stable | Stable |  |
